The list is not random: actives were taken first. Their share in the collection is about 6.4%.
Fibroblast inh: antiproliferative effect on LL 47 fibroblasts – human, LL 47 cells, CellTiter-Glo luminescence, primary screen. AID 719, 2007. 85,000 compounds, 1.1% hits. viability, % at 10 µM. LL 47 human lung fibroblast viability, ATP luminescence; active compounds read low;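 active means viability at or below 50% in the single dose screen; inactive means viability above 50%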;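 further: compound exposure lasted 72 h before the ATP readout; 100% = median luminescence of untreated cell-only wells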
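Material: human LL 47 lung fibroblast cells; quantity: 1,150 cells/well; medium: IMEM plus 15% FBS; doses: 0.1% DMSO in all compound wells; timing: overnight attachment after seeding, then 72 h compound exposure at 37 °C; detection: CellTiter-Glo luminescence; measure: % viability of median cell-only signal; controls: cell-only wells, no compound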
Ecoli tolC: growth inhibitors of E. coli tolC mutant, primary screen, strain BW25113 ΔtolC::kan, 384-well; 65,000 compounds, 2.2% hits; OD615; AID 573, 2007; growth inhibition, % at 10 µM (by protocol);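 active means growth inhibition at or above a cutoff equal to the mean over every tested compound plus 3 SD, cut at about 60% in these data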;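 further: growth measured after 20 h incubation at 37 °C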
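Assay system: tolC-deleted E. coli BW25113. Medium: kanamycin-containing LB broth (50 µg/mL). Dosing: 10 µM final, single dose. Timing: bacterial growth with compound for 20 h at 37 °C. Detection: A615 absorbance measurement. Read-out basis: growth inhibition in percent.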
H69AR growth 86K: proliferation blockers of H69AR lung cancer cells, primary screen, cell-based, human, 86K library; viability, % at 10 µM; 85,000 compounds, 6% hits; H69AR lung tumor viability, ATP luminescence, 72 h; active compounds read low;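 active means viability at or below 40%; inactive means viability above 40%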;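 further: multidrug resistant small cell line overexpressing MRP-1 efflux transporter; 100% = mean luminescence of untreated control wells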
Jurkat tox 60K: cytotoxicity toward Jurkat T cells, primary screen, cytotoxicity control, cell-based, Jurkat E6.1, 60K MLSMR library | Jurkat E6.1 viability, ATP luminescence, 48 h | inhibition, % at 4 µM | 56,000 compounds, 1.2% hits;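 active means inhibition above the mean inhibition of all tested compounds plus 3 SD, cut at about 28% in these data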
E coli WT exp: growth inhibitors of wild-type E. coli, primary screen, strain BW25113, expanded library, OD600; growth inhibition, % at 100 µM; AID 710, 2007; OD600 absorbance; 98,000 compounds, 0.15% hits;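 active means growth inhibition above about 50% at one test dose, limit read from the data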;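 further: growth measured after 20 h incubation at 37 °C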
HUVEC inhibit: inhibitors of HUVEC proliferation, primary screen, cell-based, 384-well. CellTiter-Glo luminescence, 72 h; active compounds read low. viability, % at 10 µM (by protocol). 86,000 compounds, 1.1% hits;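 active means viability at or below 30%; inactive means viability above 30%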;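 further: 100% = median luminescence of DMSO-only cell control wells on each plate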
The depositor's hits bear a star.

What do the screens show for `CCc1cc(-c2n[nH]c(C)c2-c2nc3ccccc3n2C)c(O)c(CN2CCN(C)CC2)c1O`?
Ecoli tolC: -5.0; H69AR growth 86K: 16.1*; Jurkat tox 60K: -1.6; E coli WT exp: 4.0; HUVEC inhibit: 79.2

Results for O=C(c1ccco1)N1CCN(c2ncnc3scc(-c4ccc(F)cc4)c23)CC1 ?
Fibroblast inh: 69.4; H69AR growth 86K: 23.8*; HUVEC inhibit: 87.3

What do the screens show for `COC(=O)C1=C(C)NC(=O)CC1c1cc2c(cc1Br)OCO2` (configuration not stated)?
Fibroblast inh: 100.4; Ecoli tolC: 7.1; H69AR growth 86K: 96.7; Jurkat tox 60K: 3.8; E coli WT exp: 7.0; HUVEC inhibit: 94.1

Results for Oc1ccc(Nc2nc(N3CCCC3)c3ccccc3n2)cc1 ?
Fibroblast inh: 2.5*; Ecoli tolC: 32.8; H69AR growth 86K: 0.7*; Jurkat tox 60K: 0.3; E coli WT exp: -1.0; HUVEC inhibit: 47.5

How did COC(=O)c1ccc(Cl)c(NC(=O)CN(c2ccc3c(c2)OCO3)S(C)(=O)=O)c1 do in these assays?
Fibroblast inh: 97.4; Ecoli tolC: 7.8; Jurkat tox 60K: 1.1; E coli WT exp: -4.0; HUVEC inhibit: 92.0

What do the screens show for `COc1cccc(-c2cc(C(=O)N3CCN(c4ncccn4)CC3)c3ccccc3n2)c1`?
Fibroblast inh: 98.9; Ecoli tolC: 12.7; H69AR growth 86K: 18.9*; Jurkat tox 60K: -10.0; E coli WT exp: -9.0; HUVEC inhibit: 58.1

How did COc1ccccc1CCNC(=O)c1ccoc1C do in these assays?
Fibroblast inh: 95.3; Ecoli tolC: -3.5; H69AR growth 86K: 88.8; Jurkat tox 60K: 5.4; E coli WT exp: 2.0; HUVEC inhibit: 105.4

Results for O=C(Cn1cnc2ccccc21)NC(c1ccccc1)c1ccccc1 ?
Fibroblast inh: 93.8; H69AR growth 86K: 71.9; E coli WT exp: 5.0; HUVEC inhibit: 81.6

Results for O=[N+]([O-])c1ccc(NCCCNS(=O)(=O)c2ccc(Cl)cc2)c(Cl)c1 ?
E coli WT exp: -3.0

How did COc1ccc(-c2ccc(-c3noc(-c4ccccc4C)n3)c(OC)n2)cc1 do in these assays?
Fibroblast inh: 102.7; Ecoli tolC: 9.9; H69AR growth 86K: 102.4; Jurkat tox 60K: 3.7; E coli WT exp: -26.0; HUVEC inhibit: 98.8

How did Cc1cc(C)n(-c2nnc(C)n2/N=C/c2cc(Br)ccc2OCc2ccccc2)n1 do in these assays?
Fibroblast inh: 67.4; Ecoli tolC: 21.6; H69AR growth 86K: 25.6*; Jurkat tox 60K: -6.2; E coli WT exp: 7.0; HUVEC inhibit: 40.6

How did N#C/C(=C\c1ccccc1)c1nc2ncccc2[nH]1 do in these assays?
E coli WT exp: -16.0

What do the screens show for `CC(=O)N1CCN(S(=O)(=O)c2ccc(S(=O)(=O)NCC(C)C)cc2)CC1`?
Fibroblast inh: 103.0; Ecoli tolC: -28.7; H69AR growth 86K: 93.3; Jurkat tox 60K: -15.0; E coli WT exp: 2.0; HUVEC inhibit: 107.3

Results for O=c1c2cc(Br)ccc2nc(-c2cccc(C(F)(F)F)c2)n1O ?
E coli WT exp: 63.0*

How did O=C(O)CCc1n[nH]c(=S)[nH]c1=O do in these assays?
Ecoli tolC: -17.6; Jurkat tox 60K: -8.5; E coli WT exp: 3.0

Results for COc1ccccc1C(=O)N(Cc1nc(-c2ccc(Cl)cc2)no1)C(C)C ?
Fibroblast inh: 90.6; Ecoli tolC: 20.2; H69AR growth 86K: 96.0; Jurkat tox 60K: -1.8; E coli WT exp: -1.0; HUVEC inhibit: 99.2

Results for COc1ccc(-c2noc(CCC(=O)N(C)c3cccc(C)c3)n2)cc1 ?
Fibroblast inh: 93.7; Ecoli tolC: 67.6*; H69AR growth 86K: 88.2; E coli WT exp: -2.0; HUVEC inhibit: 94.5

Results for CCCNS(=O)(=O)c1ccc(OCC(=O)NCc2ccc3c(c2)OCO3)cc1 ?
Fibroblast inh: 102.5; Ecoli tolC: 6.0; H69AR growth 86K: 89.8; Jurkat tox 60K: -1.9; E coli WT exp: 6.0; HUVEC inhibit: 88.8

Results for Cc1cc(C)n(S(=O)(=O)/C=C/c2ccccc2)n1 ?
Fibroblast inh: 26.2*; Ecoli tolC: 9.2; H69AR growth 86K: 1.1*; E coli WT exp: 0.0; HUVEC inhibit: 76.2
